Data taken from ChEMBL document CHEMBL5620404, “New 4-(N-cinnamoylbutyl)aminoacridines as potential multi-stage antiplasmodial leads” (Eur J Med Chem, 2023).
pIC50: −log10 of the molar value. Activity calls are given as the source filed them. The rule behind the calls is not given here.

How the values were obtained:
[1] = system: Plasmodium berghei; assay: Antiplasmodial activity against firefly luciferase expressing liver stage Plasmodium berghei infected in human Huh-7 cells measured after 48 hrs post infection by […] luminescence assay; format: functional, organism-based; settings: Huh-7, 48 h
Procedure, shortened: (§1)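 Huh7 cells in supplemented RPMI 1640 seeded the day before; ~1 h before infection, medium switched to infection medium with gentamicin, amphotericin B and compound. Cells then infected with PbGFP-Luccon sporozoites from Anopheles stephensi salivary glands. At 48 h, parasite load read as luciferase luminescence in lysates, normalized to 0.01% DMSO control; IC50 by nonlinear regression.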

[2] = system: Plasmodium falciparum; assay: Antiplasmodial activity against blood stage chloroquine-sensitive Plasmodium falciparum 3D7 infected in human erythrocyte; format: functional, organism-based; settings: 3D7, Erythrocyte
Procedure, shortened: (§2)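 3D7 asexual parasites grown in group B erythrocytes, 3% hematocrit, RPMI with 0.5% Albumax II and 2 mM L-glutamine, 37 °C, 5% O2/5% CO2/90% N2. Rings synchronized by 5% sorbitol, then exposed 48 h to compounds (0.0000256–10 μM). Syto11 nuclear stain and flow cytometry (488 nm excitation, 530/30 emission). Inhibition scaled to untreated (0%) and chloroquine-treated (100%) cultures; IC50 by sigmoidal fit.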

[3] = system: Plasmodium berghei; assay: Antiplasmodial activity against firefly luciferase expressing liver stage Plasmodium berghei infected in human Huh-7 cells assessed as reduction in parasite growth measured after 48 hrs post infection by […] luminescence assay; format: functional, organism-based; settings: Huh-7, 48 h; procedure, shortened: as §1
[4] = system: Plasmodium falciparum; assay: Antiplasmodial activity against Plasmodium falciparum NF54-gexp02-Tom gametocytes infected in human erythrocyte at 5 uM by giemsa staining based light microscopy analysis relative to control; format: functional
[5] = system: Huh-7; assay: Cytotoxicity against human Huh-7 cells assessed as reduction in cell confluency at 10 uM measured after 48 hrs by Alamar blue staining based analysis relative to control; format: functional; design: scale not given: the % may be the effect or the level left
[6] = system: Plasmodium falciparum; assay: Antiplasmodial activity against Plasmodium falciparum NF54-gexp02-Tom gametocytes infected in human erythrocyte by giemsa staining based light microscopy analysis; format: functional, organism-based
Procedure, shortened: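 NF54-gexp02-Tom line (tdTomato under early gametocyte promoter) grown in group B human erythrocytes, 3% hematocrit, RPMI with 10% human plasma and 2 mM choline chloride, 37 °C, 5% O2/5% CO2/90% N2. Sexual conversion induced by choline removal plus sorbitol synchronization; compounds 0.0048–100 μM present throughout.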

[7] = system: Plasmodium falciparum; assay: Antiplasmodial activity against blood stage chloroquine-sensitive Plasmodium falciparum 3D7 infected in human erythrocyte incubated for 48 hrs by Syto11 staining based flow cytometry analysis; format: functional, organism-based; settings: 3D7, Erythrocyte; procedure, shortened: as §2
[8] = system: Plasmodium berghei; assay: Antiplasmodial activity against firefly luciferase expressing liver stage Plasmodium berghei infected in human Huh-7 cells assessed as reduction in parasite growth at 1 to 10 uM measured after 48 hrs post infection by […] luminescence assay; format: functional, organism-based; settings: dose 1-10 µM; procedure, shortened: as §1

SMILES	pIC50 [1]	pIC50 [2]	pIC50 [3]	Activity [4] [%]	Activity [5] [%]	pIC50 [6]	pIC50 [7]	Activity [8]
COc1cc(NCCCCN)c2nc3cc(Cl)ccc3cc2c1	5.65	5.25	–	–	–	–	–	–
COc1cc(NC(C)CCCN)c2ncccc2c1 (stereo not given) [PRIMAQUINE]	–	–	4.91	–	–	–	–	–
COc1cc(NCCCCNC(=O)/C=C/c2ccccc2)c2nc3cc(Cl)ccc3cc2c1	–	–	6.30	>40	~75	5.18	< 4.15	Active
COc1cc(NCCCCNC(=O)/C=C/c2ccc(C(F)(F)F)cc2)c2nc3cc(Cl)ccc3cc2c1	–	–	–	15	–	–	–	Active
COc1cc(NCCCCNC(=O)/C=C/c2cccc(F)c2)c2nc3cc(Cl)ccc3cc2c1	–	–	6.25	>40	~75	6.85	5.36	Active
COc1cc(NCCCCNC(=O)/C=C/c2ccc(OC)c(OC)c2)c2nc3cc(Cl)ccc3cc2c1	–	–	–	15	–	–	–	Active
COc1cc(NCCCCNC(=O)/C=C/c2ccc(Cl)cc2)c2nc3cc(Cl)ccc3cc2c1	–	–	6.00	15	~75	–	–	Active
COc1cc(NCCCCNC(=O)/C=C/c2ccc(N(C)C)cc2)c2nc3cc(Cl)ccc3cc2c1	–	–	–	15	–	–	–	Active
COc1cc(NCCCCNC(=O)/C=C/c2ccc([N+](=O)[O-])cc2)c2nc3cc(Cl)ccc3cc2c1	–	–	5.92	>40	~75	4.79	5.42	Active
COc1ccc(/C=C/C(=O)NCCCCNc2cc(OC)cc3cc4ccc(Cl)cc4nc23)cc1	–	–	5.93	>40	~75	6.28	4.99	Active
COc1cc(NCCCCNC(=O)/C=C/c2ccc(Br)cc2)c2nc3cc(Cl)ccc3cc2c1	–	–	–	15	–	–	–	Active
COc1cc(NCCCCNC(=O)/C=C/c2ccc(C(C)C)cc2)c2nc3cc(Cl)ccc3cc2c1	–	–	6.89	–	–	–	–	Active
COc1cc(NCCCCNC(=O)/C=C/c2ccc(F)cc2)c2nc3cc(Cl)ccc3cc2c1	–	–	6.05	15	~75	–	5.23	Active
COc1cc(NCCCCNC(=O)/C=C/c2ccc(C)cc2)c2nc3cc(Cl)ccc3cc2c1	–	–	–	>40	–	6.20	4.97	Active
